In ChEMBL document CHEMBL1134507, “Potential new antitumor agents from an innovative combination of demethylcantharidin, a modified traditional Chinese medicine, with a platinum moiety” (J Med Chem, 2001):
The source made the active and inactive calls. The rule behind the calls is not given here.

Tests used:
Mus musculus [1] = experiment: In vivo antitumor activity in SK-Hep-1 sc-Inoculated Xenograft in male nude mice dosed at 2 mg/kg (ip)on days 1,5 and 9; Not active; assay type: functional, organism-based; parameters: dose 2 mg/kg
In short: (§1)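 SK-Hep-1 human liver tumor cells inoculated sc into male nude mice. Dosing began once tumors reached 5 mm × 5 mm, given ip on days 1, 5 and 9. Vehicle was normal saline for the reference platinum drug and 5% dextrose for the other Pt complexes. Controls received saline or 5% dextrose. Recorded: T/C (%), body-weight change at nadir, and deaths per group.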

Mus musculus [2] = experiment: Ratio of the relative tumor volume in the Tx group over the control group at day 60, at 2 mg/kg dose (ip) given on days 1, 5 and 9 (In vivo antitumor activity in nude mice); assay type: functional; in short: as §1
Mus musculus [3] = experiment: In vivo antitumor activity in SK-Hep-1 sc-Inoculated Xenograft in male nude mice dosed at 10 mg/kg (ip)on days 1,5 and 9; Acutely toxic; assay type: functional, organism-based; parameters: dose 10 mg/kg; in short: as §1
Mus musculus [4] = experiment: In vivo antitumor activity in SK-Hep-1 sc-Inoculated Xenograft in male nude mice dosed at 4 mg/kg (ip)on days 1,5 and 9; Not active; assay type: functional, organism-based; parameters: dose 4 mg/kg; in short: as §1
Mus musculus [5] = experiment: In vivo antitumor activity in SK-Hep-1 sc-Inoculated Xenograft in male nude mice dosed at 8 mg/kg (ip)on days 1,5 and 9; assay type: functional; in short: as §1
Mus musculus [6] = experiment: Ratio of the relative tumor volume in the Tx group over the control group at day 60, at 4 mg/kg dose (ip) given on days 1, 5 and 9 (In vivo antitumor activity in nude mice); assay type: functional; in short: as §1
Mus musculus [7] = experiment: Ratio of the relative tumor volume in the Tx group over the control group at day 60, at 8 mg/kg dose (ip) given on days 1, 5 and 9 (In vivo antitumor activity in nude mice); assay type: functional; in short: as §1
Mus musculus [8] = experiment: Toxicity in male nude mice measured as N (no. of deaths), at 75 mg/kg (ip) given on days 1, 5 and 9; assay type: organism-based; parameters: dose 75 mg/kg; details: in vivo; in short: as §1
Mus musculus [9] = experiment: Toxicity in male nude mice measured as N (no. of deaths), at 50 mg/kg (ip) given on days 1, 5 and 9; assay type: organism-based; parameters: dose 50 mg/kg; details: in vivo; in short: as §1
L1210 [10] = experiment: Cytotoxicity against […]sensitive mouse leukemia, assessed by MTT assay after 72 hr of compound exposure; assay type: functional, cell-based
In short: (§2)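 MTT cytotoxicity assay run on cisplatin-sensitive parental cells and cisplatin-resistant sublines. Drug exposure was 72 h for L1210 and 96 h for NCI:H460. IC50 determined for each cell line. Fold resistance = IC50 in resistant cells divided by IC50 in parental cells.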

MDA-MB-231 = experiment: Growth inhibitory activity against MDA-MB-231 human breast cancer cell line; assay type: functional, cell-based
In short: (§3)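 Tetrazolium (MTT) assay. Drug treatment began 24 h after cell seeding, exposure lasted 72 h, and the MTT test followed. Read-out was IC50.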

SK-HEP1 = experiment: Growth inhibitory activity against SK-Hep1 human liver cancer cell line; assay type: functional, cell-based; in short: as §3
NCI-H460 [11] = experiment: Growth inhibitory activity against NCI-H460 human lung cancer cell line; assay type: functional, cell-based; in short: as §3
L1210 [12] = experiment: Cytotoxicity against […]resistant mouse leukemia, assessed by MTT assay after 72 h of compound exposure (resistance level); assay type: functional, cell-based; in short: as §2
L1210 [13] = experiment: Growth inhibitory activity against L1210 mouse leukemia cancer cell line; assay type: functional, cell-based; in short: as §3
Mus musculus [14] = experiment: Toxicity in male nude mice measured as N (no. of deaths), at 120 mg/kg (ip) given on days 1, 5 and 9; assay type: organism-based; parameters: dose 120 mg/kg; details: in vivo; in short: as §1
Mus musculus [15] = experiment: Toxicity in male nude mice measured as N (no. of deaths), at 25 mg/kg (ip) given on days 1, 5 and 9; assay type: organism-based; parameters: dose 25 mg/kg; details: in vivo; in short: as §1
NTERA-2-cl-D1 = experiment: Growth inhibitory activity against […]-cl-D1 human testicular cancer cell line; assay type: functional, cell-based; in short: as §3
Mus musculus [16] = experiment: Toxicity in male nude mice measured as N (no. of deaths), at 100 mg/kg (ip) given on days 1, 5 and 9; assay type: organism-based; parameters: dose 100 mg/kg; details: in vivo; in short: as §1
NCI-H460 [17] = experiment: Cytotoxicity against NCI-H460-sensitive Human Nonsmall Cell Lung Cancer cell line assessed by MTT assay after 96 hr of compound exposure; assay type: functional, cell-based; in short: as §2
COLO 320DM = experiment: Growth inhibitory activity against COLO-320-DM human colon cancer cell line; assay type: functional, cell-based; in short: as §3
NCI-H460 [18] = experiment: Cytotoxicity against NCI-H460-resistant Human Nonsmall Cell Lung Cancer cell line assessed by MTT assay after 96 hr of compound exposure (resistance level); assay type: functional, cell-based; in short: as §2
SK-OV-3 = experiment: Growth inhibitory activity against SK-OV-3 human ovarian cancer cell line; assay type: functional, cell-based; in short: as §3
Mus musculus [19] = experiment: In vivo antitumor activity in SK-Hep-1 sc-Inoculated Xenograft in male nude mice dosed at 120 mg/kg (ip)on days 1,5 and 9; assay type: functional, organism-based; parameters: dose 120 mg/kg
In short: (§4)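 Male nude mice bearing subcutaneous SK-Hep-1 human liver tumor xenografts. Dosing started once tumors reached 5 mm × 5 mm, given ip on days 1, 5 and 9. Cisplatin was given in normal saline and other Pt complexes in 5% dextrose; controls received either vehicle. T/C (%), weight change at nadir and deaths recorded.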

Mus musculus [20] = experiment: In vivo antitumor activity in SK-Hep-1 sc-Inoculated Xenograft in male nude mice dosed at 100 mg/kg (ip)on days 1,5 and 9; assay type: functional, organism-based; parameters: dose 100 mg/kg; in short: as §4
Mus musculus [21] = experiment: Ratio of the relative tumor volume in the Tx group over the control group at day 60, at 75 mg/kg dose (ip) given on days 1, 5 and 9 (In vivo antitumor activity in nude mice); assay type: functional, organism-based; parameters: dose 75 mg/kg
Mus musculus [22] = experiment: In vivo antitumor activity in SK-Hep-1 sc-Inoculated Xenograft in male nude mice dosed at 25 mg/kg (ip)on days 1,5 and 9; Not active; assay type: functional, organism-based; parameters: dose 25 mg/kg; in short: as §4
Mus musculus [23] = experiment: In vivo antitumor activity in SK-Hep-1 sc-Inoculated Xenograft in male nude mice dosed at 50 mg/kg (ip)on days 1,5 and 9; Not active; assay type: functional, organism-based; parameters: dose 50 mg/kg; in short: as §4
Mus musculus [24] = experiment: Ratio of the relative tumor volume in the Tx group over the control group at day 60, at 120 mg/kg dose (ip) given on days 1, 5 and 9 (In vivo antitumor activity in nude mice); assay type: functional, organism-based; parameters: dose 120 mg/kg
Mus musculus [25] = experiment: In vivo antitumor activity in SK-Hep-1 sc-Inoculated Xenograft in male nude mice dosed at 75 mg/kg (ip)on days 1,5 and 9; Not active; assay type: functional, organism-based; parameters: dose 75 mg/kg; in short: as §4
Mus musculus [26] = experiment: Ratio of the relative tumor volume in the Tx group over the control group at day 60, at 25 mg/kg dose (ip) given on days 1, 5 and 9 (In vivo antitumor activity in nude mice); assay type: functional, organism-based; parameters: dose 25 mg/kg
Mus musculus [27] = experiment: Ratio of the relative tumor volume in the Tx group over the control group at day 60, at 100 mg/kg dose (ip) given on days 1, 5 and 9 (In vivo antitumor activity in nude mice); assay type: functional, organism-based; parameters: dose 100 mg/kg
Mus musculus [28] = experiment: Ratio of the relative tumor volume in the Tx group over the control group at day 60, at 50 mg/kg dose (ip) given on days 1, 5 and 9 (In vivo antitumor activity in nude mice); assay type: functional, organism-based; parameters: dose 50 mg/kg
Mus musculus [29] = experiment: Toxicity in male nude mice measured as N (no. of deaths), at 10 mg/kg (ip) given on days 1, 5 and 9; assay type: organism-based; parameters: dose 10 mg/kg; details: in vivo; in short: as §1
Mus musculus [30] = experiment: Toxicity in male nude mice measured as N (no. of deaths), at 4 mg/kg (ip) given on days 1, 5 and 9; assay type: organism-based; parameters: dose 4 mg/kg; details: in vivo; in short: as §1
Mus musculus [31] = experiment: Toxicity in male nude mice measured as N (no. of deaths), at 8 mg/kg (ip) given on days 1, 5 and 9; assay type: organism-based; parameters: dose 8 mg/kg; details: in vivo; in short: as §1
Mus musculus [32] = experiment: Toxicity in male nude mice measured as N (no. of deaths), at 2 mg/kg (ip) given on days 1, 5 and 9; assay type: organism-based; parameters: dose 2 mg/kg; details: in vivo; in short: as §1
L1210 [33] = experiment: Cytotoxicity against Cisplatin-resistant L1210-resistant mouse leukemia, assessed by MTT assay after 72 hr of compound exposure (resistance level); assay type: functional, cell-based; in short: as §2
Mus musculus [34] = experiment: Ratio of the relative tumor volume in the Tx group over the control group at day 60, at 10 mg/kg dose (ip) given on days 1, 5 and 9 (In vivo antitumor activity in nude mice); assay type: functional, organism-based; parameters: dose 10 mg/kg
Mus musculus [35] = experiment: In vivo antitumor activity in SK-Hep-1 sc-Inoculated Xenograft in male nude mice dosed at 4 mg/kg (ip)on days 1,5 and 9; assay type: functional, organism-based; parameters: dose 4 mg/kg; in short: as §4
Mus musculus [36] = experiment: In vivo antitumor activity in SK-Hep-1 sc-Inoculated Xenograft in male nude mice dosed at 10 mg/kg (ip)on days 1,5 and 9; assay type: functional, organism-based; parameters: dose 10 mg/kg; in short: as §4

Compound	Weight change at nadir (Mus musculus [1])	T/C (Mus musculus [2])	Weight change at nadir (Mus musculus [5])	T/C (Mus musculus [6])	T/C (Mus musculus [7])	IC50 (L1210 [10])	IC50 (MDA-MB-231)	IC50 (SK-HEP1)	IC50 (NCI-H460 [11])	IC50 (L1210 [13])	IC50 (NTERA-2-cl-D1)	IC50 (NCI-H460 [17])	IC50 (COLO 320DM)	IC50 (NCI-H460 [18])	IC50 (SK-OV-3)	other results
O=C1OC(=O)C2C3CCC(O3)C12 (stereo unspecified) [DEMETHYL-CANTHARIDIN]	inactive	63.2%	-20%	66.1%	34.8%	–	–	–	–	–	–	–	–	–	–	Weight change at nadir (Mus musculus [3]): Toxic; Weight change at nadir (Mus musculus [4]): inactive
CARBOPLATIN [listing 1 of 2 here]	–	–	–	–	–	17.8 µM	1080 µM	501 µM	60.3 µM	10.1 µM	2.75 µM	17.8 µM	188 µM	54.6 µM	149 µM	No. of deaths (Mus musculus [8]): 2; No. of deaths (Mus musculus [9]): 2; IC50 (L1210 [12]): 138 µM; No. of deaths (Mus musculus [14]): 4; No. of deaths (Mus musculus [15]): 1; No. of deaths (Mus musculus [16]): 5
CARBOPLATIN [listing 2 of 2 here]	–	–	–	–	–	–	–	–	–	–	–	–	–	–	–	Weight change at nadir (Mus musculus [19]): -40%; Weight change at nadir (Mus musculus [20]): -21%; T/C (Mus musculus [21]): 44.9%; Weight change at nadir (Mus musculus [22]): inactive; Weight change at nadir (Mus musculus [23]): inactive; T/C (Mus musculus [24]): 62.8%; Weight change at nadir (Mus musculus [25]): inactive; T/C (Mus musculus [26]): 87.5%; T/C (Mus musculus [27]): 67.8%; T/C (Mus musculus [28]): 109%
CISPLATIN [listing 1 of 2 here]	–	–	–	–	–	1.01 µM	65.7 µM	54.1 µM	11.3 µM	0.51 µM	0.19 µM	0.59 µM	11.9 µM	4.96 µM	15.2 µM	No. of deaths (Mus musculus [29]): 4; No. of deaths (Mus musculus [30]): 4; No. of deaths (Mus musculus [31]): 4; No. of deaths (Mus musculus [32]): 1; IC50 (L1210 [33]): 14.5 µM
CISPLATIN [listing 2 of 2 here]	inactive	87.5%	-35%	81.1%	47.1%	–	–	–	–	–	–	–	–	–	–	T/C (Mus musculus [34]): 39.6%; Weight change at nadir (Mus musculus [35]): -25%; Weight change at nadir (Mus musculus [36]): -40%
